ChEMBL document CHEMBL1255569, “Synthesis of ester prodrugs of 9-(S)-[3-hydroxy-2-(phosphonomethoxy)propyl]-2,6-diaminopurine (HPMPDAP) as anti-poxvirus agents” (J Med Chem, 2010)

Experiments:
[1] = Cytotoxicity against HEL; type: cell-based; details: human, HEL cells
Method in brief: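 HEL cells were seeded at 5 × 10³ cells/well and allowed to proliferate for 24 h, then given medium with graded compound concentrations. After 3 days at 37 °C, cells were counted with a Coulter counter. CC50 (μM) is the concentration halving proliferation relative to untreated controls, estimated from plots of cell number (% of control) against concentration.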

[2] = Cytotoxicity against HEL assessed as change in cell morphology; type: cell-based; details: human, HEL cells
Method in brief: (§1)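 Microscopic inspection of cultures exposed to test compounds. MCC is the minimum compound concentration causing a microscopically detectable alteration of cell morphology.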

[3] = test system: Human alphaherpesvirus 2; test: Antiviral activity against […] infected in HEL assessed as reduction in virus-induce cytopathicity; type: functional, organism-based; details: Human alphaherpesvirus 2, strain G
[4] = test system: Human alphaherpesvirus 1; test: Antiviral activity against acyclovir-resistant HSV1 KOS infected in HEL assessed as reduction in virus-induce cytopathicity; type: functional, organism-based; details: Human alphaherpesvirus 1, KOS
[5] = test system: Human alphaherpesvirus 1; test: Antiviral activity against HSV1 KOS infected in HEL assessed as reduction in virus-induce cytopathicity; type: functional, organism-based; details: Human alphaherpesvirus 1, KOS
[6] = Cytotoxicity against human HSB2 cells assessed as change in cell morphology; type: cell-based, CCRF-HSB-2; method in brief: as §1
[7] = test system: Human betaherpesvirus 5; test: Antiviral activity against Human cytomegalovirus Davis infected in HEL assessed as reduction in virus-induce cytopathicity; type: functional, organism-based; details: Human betaherpesvirus 5, Davis
[8] = test system: Human betaherpesvirus 5; test: Antiviral activity against Human cytomegalovirus AD169 infected in HEL assessed as reduction in virus-induce cytopathicity; type: functional, organism-based; details: Human betaherpesvirus 5, AD169
[9] = test system: Human betaherpesvirus 6; test: Antiviral activity against Human herpesvirus 6 infected in HEL assessed as reduction in virus-induce cytopathicity; type: functional, organism-based
[10] = test system: Human alphaherpesvirus 3; test: Antiviral activity against acyclovir-resistant VZV OKA infected in HEL assessed as reduction in virus-induce cytopathicity; details: Human alphaherpesvirus 3, OKA
[11] = test system: Human alphaherpesvirus 3; test: Antiviral activity against acyclovir-resistant VZV 07/1 infected in HEL assessed as reduction in virus-induce cytopathicity; details: Human alphaherpesvirus 3, 07/1
[12] = test system: Vaccinia virus; test: Antiviral activity against Vaccinia virus infected in HEL assessed as reduction in virus-induce cytopathicity; type: functional, organism-based; details: Orthopoxvirus vaccinia

SMILES | MCC [1] [mM] | MCC [2] [µM] | EC50 [3] [µM] | EC50 [4] [µM] | CC50 [1] [µM] | EC50 [5] [µM] | MCC [6] [µM] | EC50 [7] [µM] | EC50 [8] [µM] | EC50 [9] [µM] | EC50 [10] [µM] | EC50 [11] [nM] | EC50 [12] [µM] | CC50 [2] [µM]
Nc1nc2c(ncn2COCCO)c(=O)[nH]1 [ACYCLOVIR] | 1.58 | > 444 | 0.3 | 125 | – | – | – | – | – | – | – | – | – | –
Nc1nc(N)c2ncn(C[C@@H](CO)OCP(=O)(O)OCC(F)(F)F)c2n1 | – | > 250 | 10.7 | 5 | > 250 | 5.6 | > 62 | 54.2 | 44 | > 62 | 2.27 | 430 | 7.95 | –
CCCCCCCCCCCCCCCCCCOCCOP(=O)(O)CO[C@H](CO)Cn1cnc2c(N)nc(N)nc21 | – | ≥ 6.3 | 0.0022 | 0.00085 | 18.8 | 0.0008 | ≥ 39.3 | 0.0094 | 0.041 | 34.6 | 0.0013 | 0.08 | 0.00074 | –
Nc1nc(N)c2ncn(C[C@@H](CO)OCP(=O)(O)O)c2n1 | – | > 314 | 2.83 | 1.35 | > 314 | 2.86 | 126 | 6.4 | 11.2 | 17.6 | 0.22 | 8.2 | 0.5 | –
CC(C)OC(=O)[C@@H](CO[P@@]1(=O)CO[C@@H](Cn2cnc3c(N)nc(N)nc32)CO1)NC(=O)[C@@H](N)C(C)C | – | > 177 | 1.42 | 7.1 | 148 | 7.97 | > 177 | 22.1 | 15.2 | > 177 | 1.06 | 250 | 2.62 | –
CCCCCCCCCCCCCCCCOCCO[P@]1(=O)CO[C@@H](Cn2cnc3c(N)nc(N)nc32)CO1 | – | 35.2 | 0.026 | 0.017 | 28.1 | 0.026 | 0.5 | 0.008 | 0.015 | > 44 | 0.004 | 0.7 | 0.0035 | –
CC(C)OC(=O)[C@@H](CO[P@]1(=O)CO[C@@H](Cn2cnc3c(N)nc(N)nc32)CO1)NC(=O)[C@@H](N)C(C)C | – | ≥ 177 | 2.3 | 3.52 | 159 | 5.58 | 177 | 7.1 | 12 | > 177 | 0.73 | 200 | 2.02 | –
Nc1nc2c(ncn2COC(CO)CO)c(=O)[nH]1 [GANCICLOVIR] | – | ≥ 392 | – | – | 1080 | – | – | 10.2 | 9.4 | – | – | – | – | –
CCCCCCCCCCCCCCCCOCCO[P@@]1(=O)CO[C@@H](Cn2cnc3c(N)nc(N)nc32)CO1 | – | 35.2 | 0.008 | 0.007 | 30 | 0.01 | 0.5 | 0.005 | 0.011 | > 44 | 0.0018 | 0.18 | 0.0026 | –
CCCCCCCCCCCCCCCCOCCCOP(=O)(O)CO[C@H](CO)Cn1cnc2c(N)nc(N)nc21 | – | ≥ 6.4 | 0.0071 | 0.0027 | ≥ 161 | 0.0045 | 40 | 0.0037 | 0.021 | 10.3 | 0.0027 | 0.21 | 0.00074 | –
Nc1nc(N)c2ncn(C[C@H]3COP(=O)(OCC(F)(F)F)CO3)c2n1 (some centres not stated) | – | > 239 | 1.91 | 4.78 | ≥ 219 | 6.57 | > 239 | 24.4 | 19.1 | 177 | 0.62 | 170 | 2.08 | –
Nc1ccn(C[C@@H](CO)OCP(=O)(O)O)c(=O)n1 [CIDOFOVIR] | – | ≥ 317 | 2.19 | 1.37 | 511 | 1.62 | – | 0.79 | 1.14 | – | 0.13 | 110 | 7.3 | –
CCCCCCCCCCCCCCCCCCOCCO[P@]1(=O)CO[C@@H](Cn2cnc3c(N)nc(N)nc32)CO1 | – | 6.7 | 0.037 | 0.017 | 129 | 0.03 | 0.5 | 0.0034 | 0.015 | > 42 | 0.045 | 10 | 0.052 | –
CC(C)(C)C(=O)OCOP1(=O)CO[C@@H](Cn2cnc3c(N)nc(N)nc32)CO1 (some centres not stated) | – | ≥ 231 | 1.34 | 2.41 | ≥ 201 | 2.22 | 62.5 | 6.8 | 6.94 | 7.63 | 0.3 | 93 | 0.183 | –
CC(C)(C)C(=O)OCO[P@]1(=O)CO[C@@H](Cn2cnc3c(N)nc(N)nc32)CO1 | – | ≥ 231 | 1.78 | 3.33 | > 222 | 1.83 | 64.7 | 15.5 | 14 | 14.6 | 0.72 | 160 | 0.37 | –
CC(C)(C)C(=O)OCOP(=O)(O)CO[C@H](CO)Cn1cnc2c(N)nc(N)nc21 | – | > 227 | 3.15 | 2.95 | ≥ 227 | 2.76 | 227 | 11.6 | 12.9 | 30.6 | 0.79 | 340 | 1.63 | –
Nc1nc(N)c2ncn(C[C@H]3COP(=O)(O)CO3)c2n1 | – | > 333 | 4.33 | 3.6 | > 333 | 3.6 | – | 10 | 15 | – | 0.37 | 770 | 0.53 | –
CCCCCCCCCCCCCCCCOCCCOP1(=O)CO[C@@H](Cn2cnc3c(N)nc(N)nc32)CO1 (some centres not stated) | – | 6.9 | 0.053 | 0.053 | 13.7 | 0.031 | 8.6 | 0.021 | 0.034 | 0.16 | 0.012 | 1.7 | 0.011 | –
CCCCOC(=O)c1ccccc1OP1(=O)CO[C@@H](Cn2cnc3c(N)nc(N)nc32)CO1 (some centres not stated) | – | 103 | 3.76 | 3.1 | 168 | 5.36 | ≥ 205 | 6.8 | 11.5 | > 205 | 0.53 | 120 | 2.3 | –
CCCCCCCCCCCCCCCCCCOCCO[P@@]1(=O)CO[C@@H](Cn2cnc3c(N)nc(N)nc32)CO1 | – | 6.7 | 0.011 | 0.007 | 15.1 | 0.013 | 0.5 | 0.008 | 0.027 | > 42 | 0.0047 | 0.7 | 0.005 | –
O=c1[nH]c(=O)n([C@H]2C[C@H](O)[C@@H](CO)O2)cc1/C=C/Br [BRIVUDINE] | – | – | 75.3 | > 150 | 339 | 0.03 | – | – | – | – | 0.016 | 137000 | – | > 300
